Source: ChEMBL document CHEMBL1123946, “Cholecystokinin antagonists. Synthesis and biological evaluation of 4-substituted 4H-[1,2,4]triazolo[4,3-a][1,4]benzodiazepines” (J Med Chem, 1988)

Assays:
[1] = Displacement of [125I]CCK from Cholecystokinin receptor of guinea pig brain; parameters: species or system Cavia porcellus
Procedure, shortened: (§1)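 Membrane binding: [125I]-CCK-33 to rat pancreas and guinea pig cortex, and [125I]gastrin to guinea pig gastric glands. Values are the means of triplicate determinations.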

Mus musculus [2] = assay: Effective dose for antagonism of CCK-8 inhibition of gastric emptying, 1 hr after oral administration; format: functional; conditions: Stomach
Procedure, shortened: (§2)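 Mice were dosed orally in 0.5% methylcellulose vehicle (N ≥ 10/dose), 1 h, 4 h or 5 h before CCK-8 (80 μg/kg, sc). CCK-8 was given 5 min before a charcoal meal, and gastric emptying was then scored. ED50 is the dose protecting 50% of mice, from regression over at least three dose levels.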

[3] = target: T1, Cholecystokinin receptor type A (Rattus norvegicus, UniProt P30551); assay: Displacement of [125I]CCK from Cholecystokinin receptor of rat pancreas; procedure, shortened: as §1
T1 sequence (P30551 whole entry): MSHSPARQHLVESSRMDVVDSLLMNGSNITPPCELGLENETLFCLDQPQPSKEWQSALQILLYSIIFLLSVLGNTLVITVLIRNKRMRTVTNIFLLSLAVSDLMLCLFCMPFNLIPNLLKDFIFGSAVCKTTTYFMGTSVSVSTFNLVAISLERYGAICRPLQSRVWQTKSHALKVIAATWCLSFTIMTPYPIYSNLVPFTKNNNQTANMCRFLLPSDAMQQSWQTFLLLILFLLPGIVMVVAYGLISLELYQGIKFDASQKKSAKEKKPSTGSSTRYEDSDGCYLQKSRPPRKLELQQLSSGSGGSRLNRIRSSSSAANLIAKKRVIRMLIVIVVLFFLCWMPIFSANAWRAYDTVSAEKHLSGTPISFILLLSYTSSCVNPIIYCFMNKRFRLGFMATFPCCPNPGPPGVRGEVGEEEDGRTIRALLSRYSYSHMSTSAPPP

Mus musculus [4] = assay: Effective dose for antagonism of CCK-8 inhibition of gastric emptying, 5 hr after oral administration; format: functional; conditions: Stomach; procedure, shortened: as §2
[5] = Displacement of [125I]gastrin from guinea pig gastric glands
Mus musculus [6] = assay: Effective dose for antagonism of CCK-8 inhibition of gastric emptying, 4 hr after oral administration; format: functional; conditions: Stomach; procedure, shortened: as §2

`Cc1nnc2n1-c1ccccc1C(c1ccccc1)=NC2NC(=O)Nc1ccc(Cl)cc1` (stereo not drawn) gave an IC50 [1] of 0.12 µM.
In the case of `O=C(NC1N=C(c2ccccc2F)c2ccccc2-n2cnnc21)c1ccc(Cl)cc1` (stereo not drawn), the ED50 (Mus musculus [2]) is reported as 0.12 mg/kg and the IC50 [1] is reported as 9.3 µM.
With `Fc1ccccc1C1=N[C@H](Cc2c[nH]c3ccccc23)c2nncn2-c2ccccc21` the IC50 [1] was about 100 µM.
For `CN(C)Cc1nnc2n1-c1ccccc1C(c1ccccc1F)=N[C@@H]2Cc1c[nH]c2ccccc12`, the IC50 [1] was about 100 µM.
For `O=C(NC1N=C(c2ccccc2F)c2ccccc2-n2cnnc21)OCc1ccccc1` (stereo not drawn), the IC50 [1] was 8 µM.
Molecule `Fc1ccccc1C1=N[C@H](Cc2c[nH]c3ccccc23)c2nnc(-c3ccccc3)n2-c2ccccc21` has an IC50 [1] of about 100 µM.
For `O=C(NC1N=C(c2ccccc2)c2ccccc2-n2cnnc21)OCc1ccccc1` (stereo not drawn), the IC50 [3] was 0.1 µM and the IC50 [1] was 7.7 µM.
With `O=C(NC1N=C(c2ccccc2F)c2ccccc2-n2cnnc21)c1cc2ccccc2[nH]1` (stereo not drawn) the ED50 (Mus musculus [2]) was 0.02 mg/kg, the ED50 (Mus musculus [4]) was 0.12 mg/kg and the IC50 [1] was 0.053 µM.
In the case of `Fc1ccccc1C1=N[C@H](Cc2c[nH]c3ccccc23)c2nnc(C(Cl)(Cl)Cl)n2-c2ccccc21`, the IC50 [1] is reported as over 100 µM.
With `Cc1nnc2n1-c1ccccc1C(c1ccccc1F)=N[C@@H]2Cc1c[nH]c2ccccc12` the IC50 [5] was 12 µM, the ED50 (Mus musculus [2]) was 76 mg/kg and the ED50 (Mus musculus [4]) was 200 mg/kg. The IC50 [1] was 39 µM.
For `O=C(Nc1ccc(Cl)cc1)NC1N=C(c2ccccc2)c2ccccc2-n2cnnc21` (stereo not drawn), the IC50 [1] was 0.48 µM.
`Cc1nnc2n1-c1ccccc1C(c1ccccc1F)=NC2NC(=O)c1cc2ccccc2[nH]1` (stereo not drawn) gave an IC50 [3] of 0.0002 µM, an ED50 (Mus musculus [6]) of 0.13 mg/kg and an ED50 (Mus musculus [2]) of 0.05 mg/kg. The IC50 [1] was 0.008 µM.
In the case of `Cc1nnc2n1-c1ccc(Cl)cc1C(c1ccccc1)=NC2` [ALPRAZOLAM], the IC50 [3] is reported as 64 µM and the IC50 [1] is reported as over 100 µM.
In the case of `CN1C(=O)[C@@H](NC(=O)c2cc3ccccc3[nH]2)N=C(c2ccccc2)c2ccccc21` [DEVAZEPIDE], the ED50 (Mus musculus [2]) is reported as 0.04 mg/kg and the ED50 (Mus musculus [4]) is reported as 0.06 mg/kg.
Work on `Cc1nnc2n1-c1ccc(Cl)cc1C(c1ccccc1Cl)=NC2` [TRIAZOLAM] yielded an IC50 [3] of 39 µM and an IC50 [1] of over 100 µM.
